Experimental data collected from several papers.
Lines come from different studies, so protocols differ.
Organism: Enterococcus faecalis
Read-out: microbial growth

| Structure (SMILES) | technique | strain | time | MIC |
| --- | --- | --- | --- | --- |
| Cc1ccc(C)n1-c1ccc(-c2nnc(-c3ccc(O)cc3)[nH]2)cc1 | broth dilution | ATCC14506 | 18 h | 31.2 µg/mL |
| Cc1ccc2nc(-c3cccc(O)c3)[nH]c2c1 | broth dilution | ATCC29212 |  | 64 µg/mL |
| Cc1ccc(C)n1-c1ccc(-c2nnc(-c3ccc(N(C)C)cc3)[nH]2)cc1 | broth dilution | ATCC14506 | 18 h | 31.2 µg/mL |
| COc1ccc(-c2nc3ccc(C)cc3[nH]2)cc1OC | broth dilution | ATCC29212 |  | 128 µg/mL |
| C/C=C(\C)c1cc(OC(=O)c2c(O)c(C)c(O)c(Cl)c2/C(C)=C/C)c(C)c(O)c1C(=O)O | broth dilution | ATCC29212 |  | 64 µg/mL |
| CO[C@@H](C(N)=O)[C@H](NC(=O)c1ccc(NC(=O)c2ccc(C#N)cc2)cc1)C(=O)Nc1ccc(C(=O)Nc2ccc(C(=O)Nc3ccc(C(=O)O)cc3)c(O)c2OC(C)C)cc1 |  | ATCC29212 |  | 0.125 µg/mL |
| CNC(=O)c1cc(Oc2ccc(NC(=O)Nc3ccc(Cl)c(C(F)(F)F)c3)cc2)ccn1 |  |  |  | > 100 µM |
| COc1cccc(-c2nc3ccccc3n2Cc2ccccc2)c1 | broth dilution | ATCC29212 |  | 64 µg/mL |
| C/C=C(\C)c1cc(O)c(C)c(OC(=O)c2c(C)c(Cl)c(O)c(Cl)c2O)c1 | broth dilution | ATCC29212 |  | 8 µg/mL |
| Cc1ccc(C)n1-c1ccc(-c2nnco2)cc1 | broth dilution | ATCC14506 | 18 h | 2 µg/mL |
| CN[C@H](CC(C)C)C(=O)N[C@H]1C(=O)N[C@@H](CC(N)=O)C(=O)N[C@H]2C(=O)N[C@H]3C(=O)N[C@H](C(=O)N[C@H](C(=O)O)c4cc(O)cc(O)c4-c4cc3ccc4O)[C@H](O)c3ccc(c(Cl)c3)Oc3cc2cc(c3O[C@@H]2O[C@H](CO)[C@@H](O)[C@H](O)[C@H]2O[C@H]2C[C@](C)(N)[C@H](O)[C@H](C)O2)Oc2ccc(cc2Cl)[C@H]1O | broth dilution | ATCC29212 |  | 2 µg/mL |
| Cc1ccc(C)n1-c1ccc(C(=O)NNC=O)cc1 | broth dilution | ATCC14506 | 18 h | 31.2 µg/mL |
| CSc1ccc(-c2nc3ccccc3[nH]2)cc1 | broth dilution | ATCC29212 |  | 64 µg/mL |
| CCn1cc(C(=O)O)c(=O)c2cc(F)c(N3CCNCC3)cc21 | broth dilution | NCTC12697 |  | 4 µM |
| C/C(=C\c1ccc(C#N)cc1)C(=O)Nc1ccc(C(=O)N[C@@H](CC(N)=O)C(=O)Nc2ccc(C(=O)Nc3ccc(C(=O)Nc4ccc(C(=O)O)cc4)c(O)c3OC(C)C)cc2)cc1 |  | ATCC29212 |  | 0.5 µg/mL |
| Clc1ccc(Cn2c(-c3ccc(Cl)cc3)nc3ccccc32)cc1 | broth dilution | ATCC29212 |  | 16 µg/mL |
| Cc1ccc(C)n1-c1ccc(-c2n[nH]c(=S)[nH]2)cc1 | broth dilution | ATCC14506 | 18 h | 4 µg/mL |
| Cc1ccc2nc(-c3ccc([N+](=O)[O-])cc3)n(Cc3ccccc3)c2c1 | broth dilution | ATCC29212 |  | 8 µg/mL |
| Cc1cc(=O)[nH]n1C(=O)c1ccc(-n2c(C)ccc2C)cc1 | broth dilution | ATCC14506 | 18 h | 125 µg/mL |
| CC1(C)S[C@@H]2[C@H](NC(=O)[C@H](N)c3ccccc3)C(=O)N2[C@H]1C(=O)O | broth dilution | ATCC29212 |  | 2 µg/mL |
